ChEMBL document CHEMBL1151746, “Antitumor agents 6. Synthesis, structure-activity relationships, and biological evaluation of spiro[imidazolidine-4,3'-thieno[2,3-g]quinoline]-tetraones and spiro[thieno[2,3-g]quinoline-3,5'-[1,2,4]triazinane]-tetraones with potent antiproliferative activity” (J Med Chem, 2008)

Legend:
SF-268 = test: Antiproliferative activity against human SF-268 cells after 96 hrs by MTT assay; type: functional, cell-based; settings: SF-268, 96 h
How it was run: (§1)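 Solid-tumor cells in their specific media with 10% FCS were seeded at 5 × 10⁴ cells/mL and left to adhere 16 h. Serially diluted compound was then added (DMSO solution at 200 µM, diluted in medium). MTT viability was read 4 days later. IC50 came from linear regression against untreated controls, which grew at least three rounds, as the mean of three independent determinations.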

XF498 = test: Antiproliferative activity against human XF498 cells after 96 hrs by MTT assay; type: functional, cell-based; settings: XF498, 96 h; how it was run: as §1
ACHN = test: Antiproliferative activity against human ACHN cells after 96 hrs by MTT assay; type: functional, cell-based; how it was run: as §1
MT4 = test: Antiproliferative activity against human MT4 cells after 96 hrs by MTT assay; type: functional, cell-based
How it was run: (§2)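 Exponentially growing cells in RPMI 1640 with 10% FCS were resuspended at 1 × 10⁵ cells/mL in RPMI containing serial dilutions of compound (DMSO solution at 200 µM, diluted in medium). After 96 h at 37 °C, viability was read by MTT. Growth was taken as % of untreated controls, which grew at least three rounds. IC50 came from linear regression, as the mean of three independent determinations.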

HT-29 = test: Antiproliferative activity against human HT-29 cells after 96 hrs by MTT assay; type: functional, cell-based; how it was run: as §1
MCF7 = test: Antiproliferative activity against human MCF7 cells after 96 hrs by MTT assay; type: functional, cell-based; settings: MCF7, 96 h; how it was run: as §1
CCRF-CEM = test: Antiproliferative activity against human CCRF-CEM cells after 96 hrs by MTT assay; type: functional, cell-based; how it was run: as §2
HeLa = test: Antiproliferative activity against human HeLa cells after 96 hrs by MTT assay; type: functional, cell-based; how it was run: as §1
CCRF-SB = test: Antiproliferative activity against human CCRF-SB cells after 96 hrs by MTT assay; type: functional, cell-based; how it was run: as §2
MRC5 = test: Antiproliferative activity against human MRC5 cells after 96 hrs by MTT assay; type: cell-based; settings: MRC5, 96 h; how it was run: as §2

| SMILES | IC50 (SF-268) [µM] | IC50 (XF498) [µM] | IC50 (ACHN) [µM] | IC50 (MT4; Homo sapiens, MT4, 96 h) [µM] | IC50 (HT-29; Homo sapiens, HT-29, 96 h) [µM] | IC50 (MCF7) [µM] | IC50 (CCRF-CEM) [µM] | IC50 (HeLa) [µM] | IC50 (CCRF-SB) [µM] | IC50 (MRC5) [µM] | IC50 (MT4; mt4) [µM] | IC50 (HT-29; ht-29) [µM] |
| --- | --- | --- | --- | --- | --- | --- | --- | --- | --- | --- | --- | --- |
| O=C1C2=C(C(=O)c3ncccc31)C1(CS2)NC(=O)N(c2ccc([N+](=O)[O-])cc2)C1=O (racemic) | 1.52 | 1.03 | 0.1 | 0.008 | 0.25 | 0.35 | 0.001 | 0.1 | 0.002 |  |  |  |
| O=C1NN(c2ccc([N+](=O)[O-])cc2)C(=O)C2(CSC3=C2C(=O)c2ncccc2C3=O)N1 (racemic) | 3.55 | 4.8 | 0.65 | 0.005 | 1.01 | 0.55 | 0.002 | 0.61 | 0.002 |  |  |  |
| O=C1NNC(=O)C2(CSC3=C2C(=O)c2ncccc2C3=O)N1 (stereo in doubt; (+)-3) |  |  |  | 0.55 | 1.58 |  |  |  |  |  |  |  |
| COc1ccc(N2NC(=O)NC3(CSC4=C3C(=O)c3ncccc3C4=O)C2=O)cc1 (racemic) | 2.85 | 3.8 | 0.43 | 0.08 | 0.65 | 0.23 | 0.035 | 0.15 | 0.035 |  |  |  |
| O=C1NN(c2ccc(Cl)cc2)C(=O)C2(CSC3=C2C(=O)c2ncccc2C3=O)N1 (racemic) | 2 | 2.5 | 0.36 | 0.15 | 0.22 | 0.11 | 0.05 | 0.15 | 0.051 |  |  |  |
| O=C1C2=C(C(=O)c3ncccc31)C1(CS2)NC(=O)N(c2ccccc2)C1=O (racemic) | 1.7 | 1.51 | 0.021 | 0.025 | 0.002 | 0.001 | 0.01 | 0.003 | 0.03 |  |  |  |
| CC(C)(C)c1ccc(N2C(=O)NC3(CSC4=C3C(=O)c3ncccc3C4=O)C2=O)cc1 (racemic) | 0.5 | 0.85 | 0.15 | 0.2 | 0.15 | 0.13 | 0.2 | 0.1 | 0.2 |  |  |  |
| O=C1NNC(=O)C2(CSC3=C2C(=O)c2ncccc2C3=O)N1 (racemic) | 4.82 | 5 | 1.05 |  |  | 1.25 | 0.45 | 0.98 | 0.048 |  |  |  |
| Cc1ccc(N2C(=O)NC3(CSC4=C3C(=O)c3ncccc3C4=O)C2=O)cc1 (racemic) | 0.66 | 1.35 | 0.012 | 0.027 | 0.001 | 0.002 | 0.02 | 0.002 | 0.02 |  |  |  |
| O=C1NC(=O)C2(CSC3=C2C(=O)c2ncccc2C3=O)N1 (single isomer, unassigned; (+)) |  |  |  | 0.13 | 0.19 |  |  |  |  |  |  |  |
| COc1cc([C@@H]2c3cc4c(cc3[C@@H](O[C@@H]3O[C@@H]5CO[C@@H](C)O[C@H]5[C@H](O)[C@H]3O)[C@H]3COC(=O)[C@H]23)OCO4)cc(OC)c1O [ETOPOSIDE] | 3.25 | 3.45 | 2.15 | 1.25 | 2.5 | 1 | 1.2 | 3 | 0.1 | 3.9 |  |  |
| O=C1NNC(=O)C2(CSC3=C2C(=O)c2ncccc2C3=O)N1 (single isomer, unassigned; (-)) |  |  |  |  |  |  |  |  |  |  | 0.5 | 1.6 |
| Cc1ccc(N2NC(=O)NC3(CSC4=C3C(=O)c3ncccc3C4=O)C2=O)cc1 (racemic) | 2.1 | 3.8 | 0.5 | 0.1 | 0.2 | 0.41 | 0.07 | 0.21 | 0.037 |  |  |  |
| CCc1ccc(N2C(=O)NC3(CSC4=C3C(=O)c3ncccc3C4=O)C2=O)cc1 (racemic) | 0.45 | 1.2 | 0.005 | 0.001 | 0.001 | 0.05 | 0.01 | 0.005 | 0.01 |  |  |  |
| CCCCCc1ccc(N2C(=O)NC3(CSC4=C3C(=O)c3ncccc3C4=O)C2=O)cc1 (racemic) | 0.52 | 0.83 | 0.25 | 0.19 | 0.25 | 0.25 | 0.25 | 0.2 | 0.15 |  |  |  |
| CCCCc1ccc(N2C(=O)NC3(CSC4=C3C(=O)c3ncccc3C4=O)C2=O)cc1 (racemic) | 0.4 | 0.95 | 0.05 | 0.2 | 0.05 | 0.07 | 0.15 | 0.09 | 0.19 |  |  |  |
| COc1ccc(N2C(=O)NC3(CSC4=C3C(=O)c3ncccc3C4=O)C2=O)cc1 (racemic) | 0.65 | 0.65 | 0.05 | 0.07 | 0.002 | 0.05 | 0.05 | 0.001 | 0.01 |  |  |  |
| CCN(CC)c1ccc(N2C(=O)NC3(CSC4=C3C(=O)c3ncccc3C4=O)C2=O)cc1 (racemic) | 0.96 | 0.73 | 0.02 | 0.008 | 0.05 | 0.03 | 0.02 | 0.05 | 0.009 |  |  |  |
| O=C1NN(c2ccccc2)C(=O)C2(CSC3=C2C(=O)c2ncccc2C3=O)N1 (racemic) | 2.2 | 4.55 | 0.94 | 0.15 | 0.55 | 0.15 | 0.09 | 0.21 | 0.039 |  |  |  |
| O=C1NC(=O)C2(CSC3=C2C(=O)c2ncccc2C3=O)N1 (racemic) | 3.1 | 3.12 | 0.08 |  |  | 0.12 | 0.12 | 0.15 | 0.15 |  |  |  |
| O=C1NC(=O)C2(CSC3=C2C(=O)c2ncccc2C3=O)N1 (stereo in doubt; (-)-2) |  |  |  |  |  |  |  |  |  |  | 0.12 | 0.18 |
| O=C1C2=C(C(=O)c3ncccc31)C1(CS2)NC(=O)N(c2ccncc2)C1=O (racemic) | 1.1 | 1.12 | 0.08 | 0.003 | 0.002 | 0.01 | 0.002 | 0.01 | 0.001 |  |  |  |
| O=C1C2=C(C(=O)c3ncccc31)C1(CS2)NC(=O)N(c2ccc(N3CCOCC3)cc2)C1=O (racemic) | 1.98 | 1.7 | 0.14 | 0.8 | 0.75 | 0.75 | 0.6 | 0.2 | 0.65 |  |  |  |
